Tests used:
MDA-MB-468 = test: Growth inhibition of human MDA-MB-468 cells at 10 uM after 96 hrs by MTT assay; format: functional; set-up: scale not given: the % may be the effect or the level left
T47D = test: Growth inhibition of human T47D cells at 10 uM after 96 hrs by MTT assay; format: functional; set-up: scale not given: the % may be the effect or the level left
BT-549 = test: Growth inhibition of human BT549 cells at 10 uM after 96 hrs by MTT assay; format: functional; set-up: scale not given: the % may be the effect or the level left
[1] = Growth inhibition of human Hs 578T cells at 10 uM after 96 hrs by MTT assay; format: functional; set-up: scale not given: the % may be the effect or the level left
MDA-MB-231 = test: Growth inhibition of human MDA-MB-231 cells at 10 uM after 96 hrs by MTT assay; format: functional; set-up: scale not given: the % may be the effect or the level left
MCF7 = test: Growth inhibition of human MCF7 cells at 10 uM after 96 hrs by MTT assay; format: functional; set-up: scale not given: the % may be the effect or the level left
DU-145 = test: Growth inhibition of human DU145 cells at 10 uM after 96 hrs by MTT assay; format: functional; set-up: scale not given: the % may be the effect or the level left
PC-3 = test: Growth inhibition of human PC3 cells at 10 uM after 96 hrs by MTT assay; format: functional; set-up: scale not given: the % may be the effect or the level left
UO-31 = test: Growth inhibition of human UO31 cells at 10 uM after 96 hrs by MTT assay; format: functional; set-up: scale not given: the % may be the effect or the level left
TK-10 = test: Growth inhibition of human TK10 cells at 10 uM after 96 hrs by MTT assay; format: functional; set-up: scale not given: the % may be the effect or the level left
SN12C = test: Growth inhibition of human SN12C cells at 10 uM after 96 hrs by MTT assay; format: functional; set-up: scale not given: the % may be the effect or the level left
RXF 393 = test: Growth inhibition of human RXF393 cells at 10 uM after 96 hrs by MTT assay; format: functional; set-up: scale not given: the % may be the effect or the level left
ACHN = test: Growth inhibition of human ACHN cells at 10 uM after 96 hrs by MTT assay; format: functional; set-up: scale not given: the % may be the effect or the level left
A498 = test: Growth inhibition of human A498 cells at 10 uM after 96 hrs by MTT assay; format: functional; set-up: scale not given: the % may be the effect or the level left
786-0 = test: Growth inhibition of human 786-0 cells at 10 uM after 96 hrs by MTT assay; format: functional; set-up: scale not given: the % may be the effect or the level left
SK-OV-3 = test: Growth inhibition of human SKOV3 cells at 10 uM after 96 hrs by MTT assay; format: functional; set-up: scale not given: the % may be the effect or the level left
NCI/ADR-RES = test: Growth inhibition of human NCI/ADR-RES cells at 10 uM after 96 hrs by MTT assay; format: functional; set-up: scale not given: the % may be the effect or the level left
OVCAR-8 = test: Growth inhibition of human OVCAR8 cells at 10 uM after 96 hrs by MTT assay; format: functional; set-up: scale not given: the % may be the effect or the level left
OVCAR-5 = test: Growth inhibition of human OVCAR5 cells at 10 uM after 96 hrs by MTT assay; format: functional; set-up: scale not given: the % may be the effect or the level left
OVCAR-4 = test: Growth inhibition of human OVCAR4 cells at 10 uM after 96 hrs by MTT assay; format: functional; set-up: scale not given: the % may be the effect or the level left
OVCAR-3 = test: Growth inhibition of human OVCAR-3 cells at 10 uM after 96 hrs by MTT assay; format: functional; set-up: scale not given: the % may be the effect or the level left
IGROV-1 = test: Growth inhibition of human IGROV1 cells at 10 uM after 96 hrs by MTT assay; format: functional; set-up: scale not given: the % may be the effect or the level left
UACC-62 = test: Growth inhibition of human UACC62 cells at 10 uM after 96 hrs by MTT assay; format: functional; set-up: scale not given: the % may be the effect or the level left
UACC-257 = test: Growth inhibition of human UACC257 cells at 10 uM after 96 hrs by MTT assay; format: functional; set-up: scale not given: the % may be the effect or the level left
SK-MEL-5 = test: Growth inhibition of human SK-MEL-5 cells at 10 uM after 96 hrs by MTT assay; format: functional; set-up: scale not given: the % may be the effect or the level left
SK-MEL-28 = test: Growth inhibition of human SK-MEL-28 cells at 10 uM after 96 hrs by MTT assay; format: functional; set-up: scale not given: the % may be the effect or the level left
SK-MEL-2 = test: Growth inhibition of human SK-MEL-2 cells at 10 uM after 96 hrs by MTT assay; format: functional; set-up: scale not given: the % may be the effect or the level left
MDA-MB-435 = test: Growth inhibition of human MDA-MB-435 cells at 10 uM after 96 hrs by MTT assay; format: functional; set-up: scale not given: the % may be the effect or the level left
M14 = test: Growth inhibition of human M14 cells at 10 uM after 96 hrs by MTT assay; format: functional; set-up: scale not given: the % may be the effect or the level left
Malme-3M = test: Growth inhibition of human MALME-3M cells at 10 uM after 96 hrs by MTT assay; format: functional; set-up: scale not given: the % may be the effect or the level left
LOX IMVI = test: Growth inhibition of human LOXIMVI cells at 10 uM after 96 hrs by MTT assay; format: functional; set-up: scale not given: the % may be the effect or the level left
U-251 = test: Growth inhibition of human U251 cells at 10 uM after 96 hrs by MTT assay; format: functional; set-up: scale not given: the % may be the effect or the level left
SNB-75 = test: Growth inhibition of human SNB75 cells at 10 uM after 96 hrs by MTT assay; format: functional; set-up: scale not given: the % may be the effect or the level left
SNB-19 = test: Growth inhibition of human SNB19 cells at 10 uM after 96 hrs by MTT assay; format: functional; set-up: scale not given: the % may be the effect or the level left
SF-539 = test: Growth inhibition of human SF539 cells at 10 uM after 96 hrs by MTT assay; format: functional; set-up: scale not given: the % may be the effect or the level left
SF-295 = test: Growth inhibition of human SF295 cells at 10 uM after 96 hrs by MTT assay; format: functional; set-up: scale not given: the % may be the effect or the level left
SF-268 = test: Growth inhibition of human SF268 cells at 10 uM after 96 hrs by MTT assay; format: functional; set-up: scale not given: the % may be the effect or the level left
SW-620 = test: Growth inhibition of human SW620 cells at 10 uM after 96 hrs by MTT assay; format: functional; set-up: scale not given: the % may be the effect or the level left
KM12 = test: Growth inhibition of human KM12 cells at 10 uM after 96 hrs by MTT assay; format: functional; set-up: scale not given: the % may be the effect or the level left
HT-29 = test: Growth inhibition of human HT-29 cells at 10 uM after 96 hrs by MTT assay; format: functional; set-up: scale not given: the % may be the effect or the level left
HCT-15 = test: Growth inhibition of human HCT15 cells at 10 uM after 96 hrs by MTT assay; format: functional; set-up: scale not given: the % may be the effect or the level left
HCT-116 = test: Growth inhibition of human HCT116 cells at 10 uM after 96 hrs by MTT assay; format: functional; set-up: scale not given: the % may be the effect or the level left
HCC 2998 = test: Growth inhibition of human HCC2998 cells at 10 uM after 96 hrs by MTT assay; format: functional; set-up: scale not given: the % may be the effect or the level left
COLO 205 = test: Growth inhibition of human COLO205 cells at 10 uM after 96 hrs by MTT assay; format: functional; set-up: scale not given: the % may be the effect or the level left
NCI-H522 = test: Growth inhibition of human NCI-H522 cells at 10 uM after 96 hrs by MTT assay; format: functional; set-up: scale not given: the % may be the effect or the level left
NCI-H460 = test: Growth inhibition of human NCI-H460 cells at 10 uM after 96 hrs by MTT assay; format: functional; set-up: scale not given: the % may be the effect or the level left
NCI-H322M = test: Growth inhibition of human NCI-H322M cells at 10 uM after 96 hrs by MTT assay; format: functional; set-up: scale not given: the % may be the effect or the level left
NCI-H23 = test: Growth inhibition of human NCI-H23 cells at 10 uM after 96 hrs by MTT assay; format: functional; set-up: scale not given: the % may be the effect or the level left
NCI-H226 = test: Growth inhibition of human NCI-H226 cells at 10 uM after 96 hrs by MTT assay; format: functional; set-up: scale not given: the % may be the effect or the level left
HOP-92 = test: Growth inhibition of human HOP92 cells at 10 uM after 96 hrs by MTT assay; format: functional; set-up: scale not given: the % may be the effect or the level left
HOP-62 = test: Growth inhibition of human HOP62 cells at 10 uM after 96 hrs by MTT assay; format: functional; set-up: scale not given: the % may be the effect or the level left
EKVX = test: Growth inhibition of human EKVX cells at 10 uM after 96 hrs by MTT assay; format: functional; set-up: scale not given: the % may be the effect or the level left
A549 = test: Growth inhibition of human A549 cells at 10 uM after 96 hrs by MTT assay; format: functional; set-up: scale not given: the % may be the effect or the level left
SR = test: Growth inhibition of human SR cells at 10 uM after 96 hrs by MTT assay; format: functional; set-up: scale not given: the % may be the effect or the level left
[2] = Growth inhibition of human RPMI8266 cells at 10 uM after 96 hrs by MTT assay; format: functional; set-up: scale not given: the % may be the effect or the level left
MOLT-4 = test: Growth inhibition of human MOLT4 cells at 10 uM after 96 hrs by MTT assay; format: functional; set-up: scale not given: the % may be the effect or the level left
K562 = test: Growth inhibition of human K562 cells at 10 uM after 96 hrs by MTT assay; format: functional; set-up: scale not given: the % may be the effect or the level left
HL-60(TB) = test: Growth inhibition of human HL-60(TB) cells at 10 uM after 96 hrs by MTT assay; format: functional; set-up: scale not given: the % may be the effect or the level left
CCRF-CEM = test: Growth inhibition of human CCRF-CEM cells at 10 uM after 96 hrs by MTT assay; format: functional; set-up: scale not given: the % may be the effect or the level left
[3] = Antitumor activity against human KB3 cells after 96 hrs by MTT assay; format: functional, cell-based; conditions: KB3, 96 h
In short: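 Human KB-3 carcinoma cells exposed to increasing compound concentrations; viability read by MTT colorimetric assay after 96 h. Values are means of triplicate assays, expressed relative to untreated controls.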

## C=C(C)[C@H]1CC(=O)C(C)=C2[C@@H](C(=O)OCC)O[C@@H](c3ccc(Cl)cc3Cl)[C@@H]21
MDA-MB-468
  Activity: 13.57%
T47D
  Activity: 40.94%
BT-549
  Activity: 41.32%
[1]
  Activity: 78.32%
MDA-MB-231
  Activity: 76.61%
MCF7
  Activity: 62.06%
DU-145
  Activity: 83.07%
PC-3
  Activity: 44.34%
UO-31
  Activity: 121.05%
TK-10
  Activity: 98.26%
SN12C
  Activity: 94.13%
RXF 393
  Activity: 69.05%
ACHN
  Activity: 89.8%
A498
  Activity: 82.29%
786-0
  Activity: 84.02%
SK-OV-3
  Activity: 103.67%
NCI/ADR-RES
  Activity: 74.31%
OVCAR-8
  Activity: 81.47%
OVCAR-5
  Activity: 119.16%
OVCAR-4
  Activity: 65.97%
OVCAR-3
  Activity: 72.74%
IGROV-1
  Activity: 80.84%
UACC-62
  Activity: 45.44%
UACC-257
  Activity: 51.65%
SK-MEL-5
  Activity: 52.4%
SK-MEL-28
  Activity: 98.82%
SK-MEL-2
  Activity: 39.43%
MDA-MB-435
  Activity: 48.5%
M14
  Activity: 78.49%
Malme-3M
  Activity: 84.13%
LOX IMVI
  Activity: 66.98%
U-251
  Activity: 53.44%
SNB-75
  Activity: 50.59%
SNB-19
  Activity: 89.23%
SF-539
  Activity: 76.69%
SF-295
  Activity: 88.75%
SF-268
  Activity: 78.47%
SW-620
  Activity: 72.54%
KM12
  Activity: 63.13%
HT-29
  Activity: 66.3%
HCT-15
  Activity: 71.15%
HCT-116
  Activity: 42.99%
HCC 2998
  Activity: 107.11%
COLO 205
  Activity: 94.54%
NCI-H522
  Activity: 9.23%
NCI-H460
  Activity: 58.73%
NCI-H322M
  Activity: 92.62%
NCI-H23
  Activity: 65.8%
NCI-H226
  Activity: 81.04%
HOP-92
  Activity: 49.8%
HOP-62
  Activity: 84.64%
EKVX
  Activity: 69.98%
A549
  Activity: 41.04%
SR
  Activity: 12.69%
[2]
  Activity: -4.6%
MOLT-4
  Activity: 17.98%
K562
  Activity: 25.32%
HL-60(TB)
  Activity: -31.34%
CCRF-CEM
  Activity: 19.48%
[3]
  IC50: 3000 nM

— ChEMBL document CHEMBL1153726, “Synthesis and anticancer activity of sclerophytin-inspired hydroisobenzofurans” (Bioorg Med Chem Lett, 2009)
